Reference: ChEMBL document CHEMBL1142156, “Pharmacokinetic interaction between voriconazole and methadone at steady state in patients on methadone therapy” (Antimicrob Agents Chemother, 2007)

Columns and labels:
Type in all cases: ADME, organism-based
[1] = AUC (0-24h) in opiate abstinence syndrome patient at 30 to 100 mg, po QD after 2 days; settings: human, plasma
Procedure, shortened: (§1)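 Male patients on individualized once-daily methadone (30-100 mg) sampled on day 2, before any coadministration. Plasma taken at 1, 2, 3, 4, 6, 8, 10, 12, 16 and 24 h postdose. (R)- and (S)-methadone quantified by chiral LC-MS/MS (range 5 to 500 ng/ml per enantiomer). Noncompartmental analysis: Cmax/Tmax observed, AUC0-24 by linear/log-trapezoidal method. Normalized lines scaled to a 100-mg dose.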

[2] = tested on: Homo sapiens; experiment: Dose normalized AUC (0-24h) in opiate abstinence syndrome patient at 30 to 100 mg, po QD after 2 days; settings: in vivo; procedure, shortened: as §1
[3] = Cmax in opiate abstinence syndrome patient at 30 to 100 mg, po QD after 2 days; settings: human, in vivo; procedure, shortened: as §1
[4] = tested on: Homo sapiens; experiment: Dose normalized Cmax in opiate abstinence syndrome patient at 30 to 100 mg, po QD after 2 days; settings: in vivo, 48 h; procedure, shortened: as §1
[5] = Dose normalized Tmax in opiate abstinence syndrome patient at 30 to 100 mg, po QD after 2 days; settings: human, in vivo; procedure, shortened: as §1

Work on `CCC(=O)C(C[C@H](C)N(C)C)(c1ccccc1)c1ccccc1` [ESMETHADONE] yielded an AUC [1] of 4030 ng·h/mL, an AUC [2] of 5730 ng·h/mL and a Cmax [3] of 287 ng/mL. For the same compound, the Cmax [4] was 366 ng/mL and the Tmax [5] was 1 h.

With `CCC(=O)C(C[C@@H](C)N(C)C)(c1ccccc1)c1ccccc1` [LEVOMETHADONE] the AUC [1] was 4300 ng·h/mL, the AUC [2] was 5540 ng·h/mL and the Cmax [3] was 256 ng/mL. It also gave a Cmax [4] of 322 ng/mL and a Tmax [5] of 1 h.
